According to ChEMBL document CHEMBL1122426, “Radioiodine-labeled N,N-dimethyl-N'-(2-hydroxy-3-alkyl-5-iodobenzyl)-1,3-propanediamines for brain perfusion imaging” (J Med Chem, 1983):

Key:
[1] = organism: Rattus norvegicus; assay: Effect of specific activity of compound on biodistribution in rats blood 1 hr after injection at the dose of 6.25 mg value expressed in average % dose per organ; value may range from 0.55 to 0.64; assay type: ADME, organism-based; settings: in vivo
How it was run: (§1)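 Rats received an intravenous injection of the I-125 labeled diamine with added unlabeled carrier (6.25, 2.5, 0.25 or 0.025 mg per dose). At 1 h, organs were counted. Percent dose per organ came from comparing tissue radioactivity with diluted aliquots of the injected dose. Values are the average and range of 3 rats. Brain/blood ratio was taken from % dose per gram, calculated using mean organ weights (brain 1.65 g; blood 18 g).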

[2] = Biodistribution of [125I]- compound in a monkey heart. 1 hr after intravenous injection. the value expressed in %dose/gram; settings: simiiformes, in vivo
[3] = organism: Rattus norvegicus; assay: Effect of specific activity of compound on biodistribution in rats lungs 1 hr after injection at the dose of 6.25 mg value expressed in average % dose per organ; value may range from 2.70 to 7.70; assay type: ADME, organism-based, Lung; settings: in vivo; how it was run: as §1
[4] = Biodistribution of […] compound in a monkey bone. 1 hr after intravenous injection. the value expressed in %dose/organ; assay type: ADME, organism-based, Bone element; settings: simiiformes, in vivo
How it was run: (§2)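 Monkey sedated with ketamine and anesthetized with nembutal, then given ~100 μCi [125I] label (~7 mCi/mg) intravenously. Killed 1 h later by nembutal overdose. Organs dissected, weighed and counted. % dose per organ found against diluted injected-dose aliquots; % dose per gram also reported; brain/blood from per-gram values. Single animal.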

[5] = organism: Rattus norvegicus; assay: Effect of specific activity of compound on biodistribution in rats heart 1 hr after injection at the dose of 6.25 mg value expressed in average % dose per organ; value may range from 0.30 to 0.36; assay type: ADME, organism-based; settings: in vivo; how it was run: as §1
[6] = organism: Rattus norvegicus; assay: Effect of specific activity of compound on biodistribution in rats thyroid 1 hr after injection at the dose of 2.5 mg value expressed in average % dose per organ; value may range from 0.12 to 0.14; assay type: ADME, organism-based, Thyroid gland; settings: in vivo; how it was run: as §1
[7] = organism: Rattus norvegicus; assay: Effect of specific activity of compound on biodistribution in rats liver after injection at the dose of 0.025 mg value expressed in average % dose per organ; value may range from 6.23 to 7.26; assay type: ADME, organism-based; settings: in vivo; how it was run: as §1
[8] = organism: Rattus norvegicus; assay: Effect of specific activity of compound on biodistribution in rats lungs after injection at the dose of 0.025 mg value expressed in average % dose per organ; value may range from 12.0 to 14.5; assay type: ADME, organism-based, Lung; settings: in vivo; how it was run: as §1
[9] = test system: Rattus norvegicus; assay: Biodistribution of I-125 labeled compound in rat thyroid, 2 min after intravenous injection. value expressed in average % dose per organ; value may range from 0.20 to 0.23; assay type: ADME, organism-based, Thyroid gland; settings: in vivo
[10] = organism: Rattus norvegicus; assay: Effect of specific activity of compound on biodistribution in rats blood 1 hr after injection at the dose of 0.025 mg value expressed in average % dose per organ; value may range from 0.84 to 0.99; assay type: ADME, organism-based; settings: in vivo
[11] = organism: Rattus norvegicus; assay: Effect of specific activity of compound on biodistribution in rats brain 1 hr after injection at the dose of 2.5 mg value expressed in average % dose per organ; value may range from 2.13 to 2.36; assay type: ADME, organism-based; settings: in vivo; how it was run: as §1
[12] = organism: Rattus norvegicus; assay: Effect of specific activity of compound on biodistribution in rats liver 1 hr after injection at the dose of 6.25 mg value expressed in average % dose per organ; value may range from 16.5 to 17.2; assay type: ADME, organism-based; settings: in vivo; how it was run: as §1
[13] = Biodistribution of [125I]- compound in a monkey spleen. 1 hr after intravenous injection. the value expressed in %dose/gram; settings: simiiformes, in vivo
[14] = organism: Rattus norvegicus; assay: Effect of specific activity of compound on biodistribution in rats heart after injection at the dose of 0.025 mg value expressed in average % dose per organ; value may range from 0.98 to 1.02; assay type: ADME, organism-based; settings: in vivo; how it was run: as §1
[15] = Biodistribution of [125I]- compound in a monkey muscle. 1 hr after intravenous injection. the value expressed in %dose/gram; settings: simiiformes, in vivo
[16] = Biodistribution of [125I]- compound in a monkey blood. 1 hr after intravenous injection. the value expressed in %dose/gram; settings: simiiformes, in vivo
[17] = organism: Rattus norvegicus; assay: Effect of specific activity of compound on biodistribution in rats brain to blood ratio 1 hr after injection at the dose of 0.25 mg value expressed in % dose per gram ratio; assay type: ADME, organism-based; how it was run: as §1
[18] = Biodistribution of […] compound in a monkey blood. 1 hr after intravenous injection. the value expressed in%dose/organ; assay type: ADME, organism-based; settings: simiiformes, in vivo; how it was run: as §2
[19] = Biodistribution of [125I]- compound in a monkey lungs.1h after intravenous injection. the value expressed in%dose/organ; settings: simiiformes, in vivo
[20] = The protein binding ability of compound was expressed in Percent free; assay type: ADME; settings: read-out: % free
How it was run: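 Binding to pooled human serum was measured by equilibrium dialysis. 0.4 mL serum and 0.4 mL 0.15 M phosphate buffer, pH 7.4, were separated by a membrane, and 0.025 μCi radiolabeled diamine was added on the buffer side. Cells were rotated at 37 °C for 18 h, and aliquots from both sides were weighed and counted. % free = buffer/serum radioactivity concentration ratio × 100. The membrane was also counted.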

[21] = Biodistribution of [125I]- compound in a monkey lungs.1h after intravenous injection. the value expressed in %dose/gram; settings: simiiformes, in vivo
[22] = test system: Rattus norvegicus; assay: Biodistribution of I-125 labeled compound in rat liver, 1 hr after intravenous injection. value expressed in average % dose per organ; value may range from 6.22 to 7.81; assay type: ADME, organism-based; settings: in vivo
[23] = Biodistribution of [125I]- compound in a monkey thyroid. 1 hr after intravenous injection. the value expressed in %dose/organ; settings: simiiformes, in vivo
[24] = test system: Rattus norvegicus; assay: Biodistribution of I-125 labeled compound in rat muscle, 2 min after intravenous injection value expressed in average % dose per organ; value may range from 5.84 to 12.8; assay type: ADME, organism-based, Muscle tissue; settings: in vivo
[25] = organism: Rattus norvegicus; assay: Effect of specific activity of compound on biodistribution in rats blood 1 hr after injection at the dose of 2.5 mg value expressed in average % dose per organ; value may range from 0.58 to 0.71; assay type: ADME, organism-based; settings: in vivo; how it was run: as §1
[26] = organism: Rattus norvegicus; assay: Distribution coefficient at pH 7.4 in rat; assay type: ADME, organism-based
How it was run: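 Octanol/buffer partition: I-125 labeled diamine mixed with 3 g each of 1-octanol and 0.1 M phosphate buffer at pH 7.0 or 7.4, vortexed 3× 1 min, centrifuged 5 min. Two 0.5 g samples of each layer counted. Value is cpm/g octanol over cpm/g buffer, usually repeated three times.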

[27] = test system: Rattus norvegicus; assay: Biodistribution of I-125 labeled compound in rat blood, 1 hr after intravenous injection. value expressed in average % dose per organ; value may range from 0.92 to 1.31; assay type: ADME, organism-based; settings: in vivo
[28] = organism: Rattus norvegicus; assay: Effect of specific activity of compound on biodistribution in rats muscle 1 hr after injection at the dose of 6.25 mg value expressed in average % dose per organ; value may range from 11.5 to 12.9; assay type: ADME, organism-based, Muscle tissue; settings: in vivo; how it was run: as §1
[29] = test system: Rattus norvegicus; assay: Biodistribution of I-125 labeled compound in rat thyroid, 1 hr after intravenous injection. value expressed in average % dose per organ; value may range from 0.17 to 0.23; assay type: ADME, organism-based, Thyroid gland; settings: in vivo
[30] = test system: Rattus norvegicus; assay: Biodistribution of I-125 labeled compound in rat heart, 2 min after intravenous injection. value expressed in average % dose per organ; value may range from 3.03 to 3.55; assay type: ADME, organism-based; settings: in vivo

Average dose per organ [1]: 0.61% | Dose/g [2]: 0.218% | Average dose per organ [3]: 4.5% | Dose per organ [4]: 1.53% | Average dose per organ [5]: 0.33% | Average dose per organ [6]: 0.13% | Average dose per organ [7]: 6.74% | Average dose per organ [8]: 12.8% | Average dose per organ [9]: 0.22% | Average dose per organ [10]: 0.91% | Average dose per organ [11]: 2.21% | Average dose per organ [12]: 16.7% | Dose/g [13]: 0.267% | Average dose per organ [14]: 1% | Dose/g [15]: 0.00491% | Dose/g [16]: 0.002% | Ratio [17]: 22.8% | Dose per organ [18]: 1.23% | Dose per organ [19]: 33% | fraction unbound [20]: 0.483 | Dose/g [21]: 1.05% | Average dose per organ [22]: 7.14% | Dose per organ [23]: 0.333% | Average dose per organ [24]: 9.24% | Average dose per organ [25]: 0.65% | Distribution coefficient [26]: 11.6 | Average dose per organ [27]: 1.1% | Average dose per organ [28]: 12.3% | Average dose per organ [29]: 0.19% | Average dose per organ [30]: 3.23%
SMILES: Cc1cc(I)cc(CNCCCN(C)C)c1O
